Data set [1] in a line: folding enthalpy; higher = less favourable; fluorescence melt of hairpins on a sequencing array, two-state fit. The settings on record: sodium 0.088 M. A digest of the protocol:
(§1)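 Melting temperature and folding enthalpy were derived from bootstrapped two-state fits. The fitted temperatures were raised by 9.35 °C to agree with UV melts, and four replicates were combined by inverse variance. The underlying data were Cy3 fluorescence images of library hairpins, with annealed Cy3 and quencher oligos, on a sequenced MiSeq flow cell in 50 mM Na-HEPES pH 8.0, 25 mM NaCl, taken in 2.5 °C steps up to 60 °C, normalised to pre-quench Cy3 and to control constructs.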

Data set [2] can be described thus: melting temperature; fluorescence melt of hairpins on a sequencing array, two-state fit, raised by 9.35 °C to match UV melts. To be noted: sodium 0.088 M. In a few lines:
as §1

In the case of GAGGGGGAAACCCCTC ((((((....)))))), the folding enthalpy in data set [1] is -30 kcal/mol. In addition, the Tm in data set [2] worked out at 65.4 °C.
With GGGAATCGAAAGATCCC (((.(((....)))))), the folding enthalpy in data set [1] is -24.6 kcal/mol. Besides, in data set [2], the Tm was 49.7 °C.
Regarding GATCGGACCACCGATC ((((((....)))))), the folding enthalpy in data set [1] is -37.2 kcal/mol. In addition, the Tm in data set [2] is 56.9 °C.
In the same order, the values of GCTGGTGGAAACATCGGC ((.(.((....)).).)) are -30.4 kcal/mol and 43 °C.
Turning to GCACTGCGAAAGCCGGGC ((.(.((....)).).)), the folding enthalpy in data set [1] was -22.7 kcal/mol. The Tm in data set [2] was found to be 57.1 °C.
Regarding GGAATCGAAAGATCCTCC ((((((....)))..))), the folding enthalpy in data set [1] was -21.4 kcal/mol. Also, in data set [2], the Tm is 42.7 °C.
The like results for CGTGCGGAAACGCTGACG ((((((....)))..))) were, in that order, -21.2 kcal/mol and 42.5 °C.
In the case of GATCTGCTCGCAGATC ((((((....)))))), in data set [1], the folding enthalpy is -47.5 kcal/mol. Further, the Tm in data set [2] came to 62.6 °C.
Regarding GCGCAAGGAAACCTGCAC (.(((.(....).))).), in data set [1], the folding enthalpy was -17 kcal/mol. Moreover, the Tm in data set [2] worked out at 29.3 °C.
For the sequence GATCCTAGCCAGGATC ((((((....)))))), the folding enthalpy in data set [1] was -40.2 kcal/mol. Moreover, in data set [2], the Tm was 52.1 °C.
With GGTGAGCCGAAAGGCACC (((..(((....)))))), in data set [1], the folding enthalpy was -13.2 kcal/mol. In addition, the Tm in data set [2] was found to be 44.3 °C.
In the same order, the values of GGTTCGGGAAACCGGACC (((.(((....))).))) are -39.5 kcal/mol and 58.3 °C.
Take GTCCTCGAAAGAGTGAC ((((((....))).))): in data set [1], the folding enthalpy was -25.7 kcal/mol. Also, in data set [2], the Tm is 46.3 °C.
As for GGTGACGAAAGTCCGACC ((((((....)))..))), in data set [1], the folding enthalpy is -15.3 kcal/mol. In data set [2], the Tm came out at 39 °C.
As for GCATTCGAAAGAAGGTGC ((((((....)))..))), in data set [1], the folding enthalpy was -22.2 kcal/mol. The Tm in data set [2] was 36.7 °C.
Consider GGACTCGAAAGAGACTCC ((((((....)))..))), for which the folding enthalpy in data set [1] was -11.6 kcal/mol. Further, the Tm in data set [2] was 36 °C.
For GCTTTGGGAAACCAGAGC (((.(((....))).))), in data set [1], the folding enthalpy was -27 kcal/mol. For the same sequence, the Tm in data set [2] amounted to 48 °C.
Take GCGTGGCGAAAGCGGCGC (((..((....))..))): the folding enthalpy in data set [1] is -40.4 kcal/mol. The Tm in data set [2] came to 67.7 °C.
In the same order, the values of GATCCTAGGAAGGATC ((((((....)))))) are -32.8 kcal/mol and 50.1 °C.
The like results for GCTCGGACGAAAGTCAGC (((..(((....)))))) were, in that order, -12.3 kcal/mol and 39.1 °C.
As for GATGTACGAAAGTAGATC (((.(((....))).))), the folding enthalpy in data set [1] was -30.5 kcal/mol. Besides, the Tm in data set [2] worked out at 44 °C.
In the case of GGAAGCGAAAGCTCTCC ((((((....))).))), the folding enthalpy in data set [1] is -16.2 kcal/mol. The Tm in data set [2] is 43.5 °C.
GTGCATCCGAAAGGACAC (((..(((....)))))): the folding enthalpy in data set [1] is -11.7 kcal/mol. Further, the Tm in data set [2] worked out at 38.2 °C.
Take GGTGTTGGAAACGACACC (((((.(....).))))): in data set [1], the folding enthalpy was -50.3 kcal/mol. Moreover, in data set [2], the Tm worked out at 54.3 °C.
Regarding GATCACTTACGTGATC ((((((....)))))), the folding enthalpy in data set [1] is -38.1 kcal/mol. Besides, in data set [2], the Tm is 57.4 °C.
On to GGATAGGCGAAAGCCTCC (((..(((....)))))), for which the folding enthalpy in data set [1] is -10.2 kcal/mol. For the same sequence, the Tm in data set [2] was 36.6 °C.
With GCACAAGGAAACTTGTAC (.(((((....))))).), the folding enthalpy in data set [1] was -20.6 kcal/mol. Further, in data set [2], the Tm is 32.9 °C.
The like results for GGGGTACCGAAAGGTCCC (((..(((....)))))) were, in that order, -27.5 kcal/mol and 56.7 °C.
For GGTGTCGAAAGACTCACC ((((((....)))..))), in data set [1], the folding enthalpy was -17.6 kcal/mol. Further, the Tm in data set [2] was determined as 39.1 °C.
CGCTCACGGAAACGTGCG (((..(((....)))))): in data set [1], the folding enthalpy is -15.6 kcal/mol. In addition, the Tm in data set [2] turned out to be 39.6 °C.
With GTTACGCGAAAGCGCAAC (((.(((....))).))), in data set [1], the folding enthalpy is -19.4 kcal/mol. Further, in data set [2], the Tm was determined as 49.3 °C.
Turning to GTTGCTGGAAACAGCAAC (((((((....))))))), the folding enthalpy in data set [1] is -62.8 kcal/mol. Further, the Tm in data set [2] came out at 65.8 °C.
In the same order, the values of GCGGACGGAAACGTCCAC (.(((((....))))).) are -12.2 kcal/mol and 51.1 °C.
In the same order, the values of GCTAGGCCGAAAGGCAGC (((..(((....)))))) are -15.1 kcal/mol and 47.8 °C.
The like results for GCGGGCTCGAAAGAGCGC (((..(((....)))))) were, in that order, -10.2 kcal/mol and 55 °C.
GCGGACGAAAGTCGGCGC ((((((....)))..))): the folding enthalpy in data set [1] is -26.7 kcal/mol. Further, in data set [2], the Tm was 68 °C.
For the sequence GCACAGCGAAAGCTTGGC ((..(((....)))..)), in data set [1], the folding enthalpy was -15.4 kcal/mol. The Tm in data set [2] was determined as 47.5 °C.

For the origin of these results see the array DNA melting data of Ke et al. (doi:10.1101/2024.01.08.574731).
